In ChEMBL document CHEMBL1817661, “Combining carbochips and mass spectrometry to study the donor specificity for the Neisseria meningitidis β1,3-N-acetylglucosaminyltransferase LgtA” (Bioorg Med Chem Lett, 2011):
Activity calls are given as the source filed them. The rule behind the calls is not given here.

How the values were obtained:
[1] = molecular target: T1, Beta 1,3 N-acetylglucosaminyltransferase (Neisseria meningitidis) (UniProt Q8KHG4); experiment: Activity of Neisseria meningitidis beta1,3-N-acetylglucosaminyltransferase LgtA assessed as enzyme catalyzed glycosylation using self-assembled monolayers having lactoside as acceptor at 2 mM after 5 to 120 mins by SAMDI MS assay
T1 sequence (whole entry): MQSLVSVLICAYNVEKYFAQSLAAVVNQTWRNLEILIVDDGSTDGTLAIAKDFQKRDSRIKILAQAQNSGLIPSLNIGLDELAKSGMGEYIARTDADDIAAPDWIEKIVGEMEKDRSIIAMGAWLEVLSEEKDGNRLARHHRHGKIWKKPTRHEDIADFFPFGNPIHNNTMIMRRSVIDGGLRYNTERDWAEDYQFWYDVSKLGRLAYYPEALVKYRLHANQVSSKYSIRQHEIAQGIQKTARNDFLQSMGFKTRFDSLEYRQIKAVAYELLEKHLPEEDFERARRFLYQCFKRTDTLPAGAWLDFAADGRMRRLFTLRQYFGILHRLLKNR
Summary of the method: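 Gold islands (2 mm) carry a monolayer of lactose (10% density) with tri(ethylene glycol) groups. Each donor analog (2 mM) is mixed with LgtA in assay buffer, applied to an island, and incubated in a humidified chamber at 30 °C. Times were 5, 10, 15, 20, 30, 40, 60 and 120 min. Arrays were rinsed with water and ethanol, matrix was applied, and relative glycosylation product was read by SAMDI MS.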

[2] = molecular target: T1, Beta 1,3 N-acetylglucosaminyltransferase (Neisseria meningitidis); experiment: Ratio of Vmax to Km for Neisseria meningitidis beta1,3-N-acetylglucosaminyltransferase LgtA assessed as enzyme catalyzed glycosylation using lactose as substrate after 2 to 30 mins by SAMDI analysis
Summary of the method: (§1)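 Solution-phase reactions: LgtA with lactose azide acceptor (10 mM) and UDP-sugar donor at five concentrations (1–10 mM), 30 °C. Sets stopped at 12 time points. Aliquots mixed with copper bromide and DIPEA and immobilized on monolayer islands (20 min). Yield comes from product/substrate SAMDI peak intensities. Initial velocities are slopes of linear fits of yield vs time. Apparent Km and Vmax are taken from a reciprocal plot.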

[3] = substrate: CC(=O)N[C@H]1[C@@H](OP(=O)(O)OP(=O)(O)OC[C@H]2O[C@@H](n3ccc(=O)[nH]c3=O)[C@H](O)[C@@H]2O)O[C@H](CO)C[C@@H]1O; experiment: (§2) Activity of Neisseria meningitidis beta1,3-N-acetylglucosaminyltransferase LgtA assessed as enzyme catalyzed glycosylation using lactose as substrate after 2 to 30 mins by SAMDI analysis; summary of the method: as §1
[4] = substrate: CC(=O)N[C@H]1[C@@H](OP(=O)(O)OP(=O)(O)OC[C@H]2O[C@@H](n3ccc(=O)[nH]c3=O)[C@H](O)[C@@H]2O)O[C@H](C)[C@H](O)[C@@H]1O; experiment: as §2; summary of the method: as §1
[5] = substrate: CCC(=O)N[C@H]1[C@@H](OP(=O)(O)OP(=O)(O)OC[C@H]2O[C@@H](n3ccc(=O)[nH]c3=O)[C@H](O)[C@@H]2O)O[C@H](CO)[C@@H](O)[C@@H]1O; experiment: as §2; summary of the method: as §1
[6] = substrate: CC(=O)N[C@H]1[C@@H](OP(=O)(O)OP(=O)(O)OC[C@H]2O[C@@H](n3ccc(=O)[nH]c3=O)[C@H](O)[C@@H]2O)O[C@H](C)[C@@H](O)[C@@H]1O; experiment: as §2; summary of the method: as §1

In the case of `[N-]=[N+]=NCC(=O)N[C@H]1[C@@H](OP(=O)(O)OP(=O)(O)OC[C@H]2O[C@@H](n3ccc(=O)[nH]c3=O)[C@H](O)[C@@H]2O)O[C@H](CO)[C@@H](O)[C@@H]1O`, the Activity [1] is reported as “inactive”.

`CC(=O)N[C@@H]1[C@H](OP(=O)(O)OP(=O)(O)OC[C@H]2O[C@@H](n3ccc(=O)[nH]c3=O)[C@H](O)[C@@H]2O)O[C@@H](CO)[C@H](O)[C@H]1O` (stereo in doubt; 1) gave a Vmax/Km [2] of 1.15 min⁻¹.

For `CC(=O)N[C@H]1[C@@H](OP(=O)(O)OP(=O)(O)OC[C@H]2O[C@@H](n3ccc(=O)[nH]c3=O)[C@H](O)[C@@H]2O)O[C@H](CO)C[C@@H]1O`, the Vmax/Km [2] was 0.029 min⁻¹.

Molecule `CCC(=O)N[C@H]1[C@@H](OP(=O)(O)OP(=O)(O)OC[C@H]2O[C@@H](n3ccc(=O)[nH]c3=O)[C@H](O)[C@@H]2O)O[C@H](CO)[C@@H](O)[C@@H]1O` has a Vmax/Km [2] of 0.005 min⁻¹.

In the case of `CC(=O)N[C@@H]1[C@H](OP(=O)(O)OP(=O)(O)OC[C@H]2O[C@@H](n3ccc(=O)[nH]c3=O)[C@H](O)[C@@H]2O)O[C@@H](CO)[C@H](O)[C@H]1O` (stereo in doubt; 8), the Vmax/Km [2] is reported as 0.065 min⁻¹.

`CC(=O)N[C@H]1[C@@H](OP(=O)(O)OP(=O)(O)OC[C@H]2O[C@@H](n3ccc(=O)[nH]c3=O)[C@H](O)[C@@H]2O)O[C@H](C)[C@H](O)[C@@H]1O` gave a Vmax/Km [2] of 0.038 min⁻¹.

With `CC(=O)N[C@H]1[C@@H](OP(=O)(O)OP(=O)(O)OC[C@H]2O[C@@H](n3ccc(=O)[nH]c3=O)[C@H](O)[C@@H]2O)O[C@H](C)[C@@H](O)[C@@H]1O` the Activity [1] was “Active” and the Vmax/Km [2] was 0.259 min⁻¹.

B1: Beta 1,3 N-acetylglucosaminyltransferase (Neisseria meningitidis), Q8KHG4 (protein)
chain: MQSLVSVLICAYNVEKYFAQSLAAVVNQTWRNLEILIVDDGSTDGTLAIAKDFQKRDSRIKILAQAQNSGLIPSLNIGLDELAKSGMGEYIARTDADDIAAPDWIEKIVGEMEKDRSIIAMGAWLEVLSEEKDGNRLARHHRHGKIWKKPTRHEDIADFFPFGNPIHNNTMIMRRSVIDGGLRYNTERDWAEDYQFWYDVSKLGRLAYYPEALVKYRLHANQVSSKYSIRQHEIAQGIQKTARNDFLQSMGFKTRFDSLEYRQIKAVAYELLEKHLPEEDFERARRFLYQCFKRTDTLPAGAWLDFAADGRMRRLFTLRQYFGILHRLLKNR
For B1, the Km [3] was 3.28 mM, the Vmax [3] was 0.097 mM/min and the Km [4] was 3.05 mM. For the same molecule, the Vmax [4] was 0.115 mM/min, the Km [5] was 21.1 mM and the Vmax [5] was 0.11 mM/min. It also gave a Km [6] of 1.32 mM and a Vmax [6] of 0.343 mM/min.
